Here are results for eleven compounds from ChEMBL document CHEMBL4411317 (Bioorg Med Chem, 2019).

pIC50: −log10 of the molar value.

One series concerns the target Dipeptidyl peptidase 8 (Homo sapiens, UniProt Q6V1X1). The series is described as follows: Inhibition of recombinant full-length human N-terminal GST-tagged DPP8 expressed in Sf9 insect cells using Gly-Pro-AMC as substrate measured at 60 secs interval for 20 mins by fluorescence assay.
For a further series, the target named is Dipeptidyl peptidase 9 (Homo sapiens, UniProt Q86TI2). The series is described as follows: Inhibition of recombinant full-length human N-terminal GST-tagged DPP9 expressed in Sf9 insect cells using Gly-Pro-AMC as substrate measured at 60 secs interval for 20 mins by fluorescence assay.
Sequence of Dipeptidyl peptidase 9 (Q86TI2 whole entry): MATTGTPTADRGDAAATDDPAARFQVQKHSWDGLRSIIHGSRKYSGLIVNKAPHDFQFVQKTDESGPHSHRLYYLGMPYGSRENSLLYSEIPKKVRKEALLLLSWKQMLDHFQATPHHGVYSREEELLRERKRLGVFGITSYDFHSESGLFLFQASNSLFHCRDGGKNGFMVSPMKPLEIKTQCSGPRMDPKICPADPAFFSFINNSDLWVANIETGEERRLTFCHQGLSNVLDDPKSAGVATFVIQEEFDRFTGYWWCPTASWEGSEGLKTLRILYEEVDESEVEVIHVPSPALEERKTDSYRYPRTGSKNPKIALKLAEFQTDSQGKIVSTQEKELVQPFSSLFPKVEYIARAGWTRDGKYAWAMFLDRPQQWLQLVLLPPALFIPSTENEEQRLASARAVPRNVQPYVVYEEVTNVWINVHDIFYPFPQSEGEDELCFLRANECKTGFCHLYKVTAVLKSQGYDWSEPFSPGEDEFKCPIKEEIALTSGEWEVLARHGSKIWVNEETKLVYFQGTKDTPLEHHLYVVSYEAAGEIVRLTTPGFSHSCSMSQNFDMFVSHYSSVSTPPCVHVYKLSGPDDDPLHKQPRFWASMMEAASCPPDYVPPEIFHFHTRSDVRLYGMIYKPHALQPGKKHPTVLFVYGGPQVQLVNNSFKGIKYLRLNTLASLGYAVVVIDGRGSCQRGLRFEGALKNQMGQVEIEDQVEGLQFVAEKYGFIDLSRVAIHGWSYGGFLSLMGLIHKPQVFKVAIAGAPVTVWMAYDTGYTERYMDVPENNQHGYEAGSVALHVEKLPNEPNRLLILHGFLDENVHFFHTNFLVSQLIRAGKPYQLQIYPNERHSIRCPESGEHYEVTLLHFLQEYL
Series [1] in a line: Cytotoxicity against human LO2 cells assessed as cell viability at 100 uM after 48 hrs by MTT assay relative to control. In kind it is cell-based, L02. As to conditions: read-out: Activity. The gist of the method:
(§1)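 Hepatic LO2 cells grown in DMEM with 10% FBS and antibiotics at 37 °C, 5% CO2; log-phase cells seeded at 1 × 10^4 per well and exposed to compounds for 48 h. MTT (5 mg/mL stock in PBS) added 4 h before end; formazan dissolved in DMSO, absorbance read at 490 nm.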

The nature of series [2]: Cytotoxicity against human LO2 cells assessed as cell viability at 50 uM after 48 hrs by MTT assay relative to control. The format is cell-based, L02. The conditions noted are these: read-out: Activity. The gist of the method: as §1
In general terms: Tetrazolium dyes change colour on reduction, which living cells bring about.

The nature of series [3]: Retention time of the compound in water at 1 uM by LC/MS/MS method. The format is physicochemical. As to conditions: buffer.
A short description of series [4]: Retention time of the compound in rat plasma at 1 uM by LC/MS/MS method. In kind it is ADME, cell-free.
Series [5] can be described thus: Drug metabolism in rat plasma assessed as (R)-2-((4-(3-Aminopiperidin-1-yl)-3-(but-2-yn-1-yl)-2,6-dioxo-3,6-dihydropyrimidin-1(2H)-yl)methyl)-6-fluorobenzoic acid hydrochloride formation at 1 uM after 30 mins by LC/MS/MS method. The format is ADME, cell-free. As to conditions: 0.5 h. In a few lines:
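Ester prodrug incubated with rat plasma at 37 °C for 0 and 30 min; ester and formed acid quantified by LC/MS/MS.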

The subject of a further series is Mus musculus. The experiment in a line: Hypoglycemic activity in po dosed Kunming mouse assessed as decrease in blood glucose AUC (0 to 120 mins) administered as single dose treated for 30 mins prior to glucose load by OGTT. In kind it is functional, organism-based. In a few lines: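 Male Kunming mice (20±2 g) fasted overnight (12 h), randomized (n = 8), given a single oral dose suspended in water vehicle; oral glucose 3 g/kg 30 min later. Blood sampled at -30, 0, 15, 30, 60 and 120 min; glucose AUC0–120 min versus vehicle, mean ± SEM, one-way ANOVA with Dunnett's test.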

A short description of series [6]: Retention time of the compound in rat plasma by LC/MS/MS method. In kind it is ADME, cell-free.
A short description of series [7]: Cytotoxicity against human LO2 cells assessed as cell viability at 20 uM after 48 hrs by MTT assay relative to control. In kind it is cell-based, L02. The conditions noted are these: read-out: Activity. The gist of the method:
as §1

Sequence of Dipeptidyl peptidase 8 (Q6V1X1 whole entry): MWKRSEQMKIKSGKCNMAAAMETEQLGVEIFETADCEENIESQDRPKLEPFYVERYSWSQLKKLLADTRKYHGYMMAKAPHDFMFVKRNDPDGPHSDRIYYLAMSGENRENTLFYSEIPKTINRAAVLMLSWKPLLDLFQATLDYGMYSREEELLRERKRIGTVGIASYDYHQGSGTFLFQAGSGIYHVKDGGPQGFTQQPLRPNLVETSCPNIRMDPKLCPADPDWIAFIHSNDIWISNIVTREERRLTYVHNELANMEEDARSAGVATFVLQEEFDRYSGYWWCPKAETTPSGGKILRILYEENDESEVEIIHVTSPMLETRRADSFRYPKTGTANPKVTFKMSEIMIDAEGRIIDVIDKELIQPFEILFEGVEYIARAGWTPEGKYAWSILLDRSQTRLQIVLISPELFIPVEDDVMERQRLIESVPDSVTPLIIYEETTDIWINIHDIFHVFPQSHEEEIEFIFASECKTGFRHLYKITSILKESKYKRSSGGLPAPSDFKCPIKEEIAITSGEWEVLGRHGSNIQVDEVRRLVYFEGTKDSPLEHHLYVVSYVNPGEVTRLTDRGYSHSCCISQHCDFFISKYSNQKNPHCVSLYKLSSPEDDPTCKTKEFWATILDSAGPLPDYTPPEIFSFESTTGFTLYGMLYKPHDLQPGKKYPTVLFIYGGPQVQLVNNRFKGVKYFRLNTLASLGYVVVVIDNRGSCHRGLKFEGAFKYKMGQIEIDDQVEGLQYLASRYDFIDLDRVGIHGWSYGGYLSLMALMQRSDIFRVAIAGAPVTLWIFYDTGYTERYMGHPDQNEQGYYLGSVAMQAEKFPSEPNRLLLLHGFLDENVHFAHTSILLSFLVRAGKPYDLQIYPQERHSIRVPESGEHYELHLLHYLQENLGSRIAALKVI

With `CC#CCn1c(N2CCC[C@@H](N)C2)cc(=O)n(Cc2cc(Br)ccc2C(=O)OC)c1=O`, the pIC50 at Dipeptidyl peptidase 8 and on Dipeptidyl peptidase 9 was below 4.00 each time. For the same compound, the viability at 48 h, 100 µM in series [1] was found to be 14%.
Turning to `CC#CCn1c(N2CCC[C@@H](N)C2)cc(=O)n(Cc2cc(Br)ccc2C(=O)O)c1=O`, the pIC50 at Dipeptidyl peptidase 8 and at Dipeptidyl peptidase 9 was below 4.00 each time. Further, the viability at 48 h, 100 µM in series [1] stood at 70%. Also, the viability at 48 h, 50 µM in series [2] came out at 90%.
`CC#CCn1c(N2CCC[C@@H](N)C2)cc(=O)n(Cc2ccccc2C(=O)O)c1=O`: the pIC50 on Dipeptidyl peptidase 8 and at Dipeptidyl peptidase 9 was below 4.00 throughout.
On to `CC#CCn1c(N2CCC[C@@H](N)C2)cc(=O)n(Cc2ccc(Br)cc2C(=O)O)c1=O`, for which the pIC50 on Dipeptidyl peptidase 8 and on Dipeptidyl peptidase 9 was below 4.00 in each case.
Consider `CC#CCn1c(N2CCC[C@@H](N)C2)cc(=O)n(Cc2ccc(Cl)cc2C(=O)O)c1=O`, for which the pIC50 at Dipeptidyl peptidase 8 and on Dipeptidyl peptidase 9 was below 4.00 throughout.
Regarding `CC#CCn1c(N2CCC[C@@H](N)C2)cc(=O)n(Cc2cccc(F)c2C(=O)OC)c1=O`, the pIC50 at Dipeptidyl peptidase 8 and on Dipeptidyl peptidase 9 was below 4.00 throughout. For the same compound, in series [1], the viability at 48 h, 100 µM was 70%. Moreover, the viability at 48 h, 50 µM in series [2] came out at 90%. Besides, the Retention_time in [3] and in series [4] was 5.41 min in each case. Further, in [5], the Drug metabolism result is “Metabolite_Detected”. Also, in the series on Mus musculus, the Activity entry was “Dose-dependent effect”.
For the compound `CC#CCn1c(N2CCC[C@@H](N)C2)cc(=O)n(Cc2cccc(F)c2C(=O)O)c1=O`, in series [1], the viability at 48 h, 100 µM is 70%. Besides, the viability at 48 h, 50 µM in series [2] was 90%. Also, the values for the Retention_time in series [3] and in series [6] were 2.03 min and 2 min, respectively.
`COc1cccc2c1C(=O)c1c(O)c3c(c(O)c1C2=O)C[C@@](O)(C(=O)CO)C[C@@H]3O[C@H]1C[C@H](N)[C@H](O)[C@H](C)O1` [DOXORUBICIN]: in series [7], the viability at 48 h, 20 µM was 11%.
For the compound `CC#CCn1c(N2CCC[C@@H](N)C2)cc(=O)n(Cc2cc(C#N)ccc2C(=O)O)c1=O`, the pIC50 on Dipeptidyl peptidase 8 and on Dipeptidyl peptidase 9 was below 4.00 throughout.
For the compound `CC#CCn1c(N2CCC[C@@H](N)C2)cc(=O)n(Cc2cc(OC)ccc2C(=O)O)c1=O`, the pIC50 on Dipeptidyl peptidase 8 and at Dipeptidyl peptidase 9 was below 4.00 in each case.
With `CC#CCn1c(N2CCC[C@@H](N)C2)cc(=O)n(Cc2ccc(F)cc2C(=O)O)c1=O`, the negative logarithm of the IC50 (pIC50) at Dipeptidyl peptidase 8 and at Dipeptidyl peptidase 9 was below 4.00 in each case.

In general, pIC50 refers to the negative decadic logarithm of the IC50, by convention in mol/L.
